Assay type in all cases: functional
Assay [1] has as its system Streptococcus pyogenes. Kind of assay: Antimicrobial activity against Streptococcus pyogenes clinical isolate expressing mosaic variant of mef gene by broth microdilution method. Summed up: (§1)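 Clinical isolates were subcultured from -70°C or 4°C storage onto horse blood agar and grown overnight at 36°C in 5 to 6% CO2. MICs were then measured by CLSI broth microdilution. mef presence was screened by a TaqMan plus/minus assay, and the mef subclass was assigned by sequencing.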

Assay [2] concerns Streptococcus pyogenes. The assay can be described thus: Antimicrobial activity against Streptococcus pyogenes clinical isolate expressing mef(E) gene by broth microdilution method. Summed up:
as §1
(Broth dilution looks for growth in wells or tubes with falling amounts of substance.)

The test system of assay [3] is Streptococcus pyogenes. Kind of assay: Antimicrobial activity against Streptococcus pyogenes clinical isolate expressing mef(A) gene by broth microdilution method. Put shortly:
as §1

The structures appear in SMILES notation. Converted amounts (≈) assume the structure as drawn.

Take `CC[C@H]1OC(=O)[C@H](C)[C@@H](O[C@H]2C[C@@](C)(OC)[C@@H](O)[C@H](C)O2)[C@H](C)[C@@H](O[C@@H]2O[C@H](C)C[C@H](N(C)C)[C@H]2O)[C@](C)(O)C[C@@H](C)CN(C)[C@H](C)[C@@H](O)[C@]1(C)O` [AZITHROMYCIN]: the lowest concentration to inhibit growth in the assay on Streptococcus pyogenes [1] (MIC) was 16 µg/mL (≈ 21.4 µM). In addition, the MIC50 (in general, an inhibitory concentration at the 50% level, which refers to growth in some studies and to a panel of isolates in others) amounted to 16 µg/mL (≈ 21.4 µM) in the assay on Streptococcus pyogenes [1], 8 µg/mL (≈ 10.7 µM) with Streptococcus pyogenes [2] and 8 µg/mL (≈ 10.7 µM) against Streptococcus pyogenes [3]. Besides, the values for the MIC90 with Streptococcus pyogenes [1], against Streptococcus pyogenes [2] and in the assay with Streptococcus pyogenes [3] were 32 µg/mL (≈ 42.7 µM), 16 µg/mL (≈ 21.4 µM) and 16 µg/mL (≈ 21.4 µM), respectively.
For `CC[C@H]1OC(=O)[C@H](C)[C@@H](O[C@H]2C[C@@](C)(OC)[C@@H](O)[C@H](C)O2)[C@H](C)[C@@H](O[C@@H]2O[C@H](C)C[C@H](N(C)C)[C@H]2O)[C@](C)(OC)C[C@@H](C)C(=O)[C@H](C)[C@@H](O)[C@]1(C)O` [CLARITHROMYCIN], the MIC50 was found to be 8 µg/mL (≈ 10.7 µM) against Streptococcus pyogenes [1], 4 µg/mL (≈ 5.35 µM) in the assay with Streptococcus pyogenes [2] and 8 µg/mL (≈ 10.7 µM) against Streptococcus pyogenes [3]. In addition, the MIC90 (usually an inhibitory concentration at the 90% level, which refers to growth in some studies and to a panel of isolates in others) with Streptococcus pyogenes [1] worked out at 8 µg/mL (≈ 10.7 µM); against Streptococcus pyogenes [2], 8 µg/mL (≈ 10.7 µM); against Streptococcus pyogenes [3], 16 µg/mL (≈ 21.4 µM).
As to `CCC[C@@H]1C[C@@H](C(=O)N[C@@H]([C@H]2O[C@H](SC)[C@H](O)[C@@H](O)[C@H]2O)[C@H](C)Cl)N(C)C1` [CLINDAMYCIN], the figures for the MIC50 against Streptococcus pyogenes [1], against Streptococcus pyogenes [2] and against Streptococcus pyogenes [3] were 0.06 µg/mL (≈ 0.141 µM), 0.25 µg/mL (≈ 0.588 µM) and 0.06 µg/mL (≈ 0.141 µM), respectively. Besides, the MIC90 against Streptococcus pyogenes [1] was 0.06 µg/mL (≈ 0.141 µM); against Streptococcus pyogenes [2], 0.25 µg/mL (≈ 0.588 µM); against Streptococcus pyogenes [3], 0.25 µg/mL (≈ 0.588 µM).
With `CC[C@H]1OC(=O)[C@H](C)[C@@H](O[C@H]2C[C@@](C)(OC)[C@@H](O)[C@H](C)O2)[C@H](C)[C@@H](O[C@@H]2O[C@H](C)C[C@H](N(C)C)[C@H]2O)[C@](C)(O)C[C@@H](C)C(=O)[C@H](C)[C@@H](O)[C@]1(C)O` [ERYTHROMYCIN], in the assay on Streptococcus pyogenes [1], the MIC (usually the least concentration at which growth counts as inhibited) came out at 8 µg/mL (≈ 10.9 µM), the MIC50 was 8 µg/mL (≈ 10.9 µM) and the MIC90 turned out to be 16 µg/mL (≈ 21.8 µM). In the assay with Streptococcus pyogenes [2], the MIC50 turned out to be 8 µg/mL (≈ 10.9 µM) and the MIC90 amounted to 16 µg/mL (≈ 21.8 µM). Moreover, in the assay with Streptococcus pyogenes [3], the MIC50 stood at 16 µg/mL (≈ 21.8 µM) and the MIC90 amounted to 16 µg/mL (≈ 21.8 µM).
In the case of `CN(C)[C@@H]1C(O)=C(C(N)=O)C(=O)[C@@]2(O)C(O)=C3C(=O)c4c(O)cccc4[C@@](C)(O)[C@H]3C[C@@H]12` [TETRACYCLINE], the MIC in the assay on Streptococcus pyogenes [1] amounted to 32 µg/mL (≈ 72 µM); in the assay on Streptococcus pyogenes [3], 0.25 µg/mL (≈ 0.563 µM). For the same compound, the MIC50 with Streptococcus pyogenes [1] turned out to be 32 µg/mL (≈ 72 µM); with Streptococcus pyogenes [2], 32 µg/mL (≈ 72 µM); with Streptococcus pyogenes [3], 0.25 µg/mL (≈ 0.563 µM). Further, the MIC90 against Streptococcus pyogenes [1] was 32 µg/mL (≈ 72 µM); with Streptococcus pyogenes [2], 32 µg/mL (≈ 72 µM); against Streptococcus pyogenes [3], 0.25 µg/mL (≈ 0.563 µM).
